Test results reported in ChEMBL document CHEMBL4196093, “Small-Molecule Activator of UNC-51-Like Kinase 1 (ULK1) That Induces Cytoprotective Autophagy for Parkinson's Disease Treatment” (J Med Chem, 2018).

Assays:
[1] = molecular target: T1, Serine/threonine-protein kinase ULK1 (Homo sapiens) (UniProt O75385); assay: (§1) Induction of human recombinant N-terminal GST tagged-ULK1 (1 to 649 residues) kinase activity expressed in baculovirus infected insect Sf9 cells at 100 nM using MBP as substrate after 60 mins by ADP-glo assay relative to control
T1 sequence (whole entry): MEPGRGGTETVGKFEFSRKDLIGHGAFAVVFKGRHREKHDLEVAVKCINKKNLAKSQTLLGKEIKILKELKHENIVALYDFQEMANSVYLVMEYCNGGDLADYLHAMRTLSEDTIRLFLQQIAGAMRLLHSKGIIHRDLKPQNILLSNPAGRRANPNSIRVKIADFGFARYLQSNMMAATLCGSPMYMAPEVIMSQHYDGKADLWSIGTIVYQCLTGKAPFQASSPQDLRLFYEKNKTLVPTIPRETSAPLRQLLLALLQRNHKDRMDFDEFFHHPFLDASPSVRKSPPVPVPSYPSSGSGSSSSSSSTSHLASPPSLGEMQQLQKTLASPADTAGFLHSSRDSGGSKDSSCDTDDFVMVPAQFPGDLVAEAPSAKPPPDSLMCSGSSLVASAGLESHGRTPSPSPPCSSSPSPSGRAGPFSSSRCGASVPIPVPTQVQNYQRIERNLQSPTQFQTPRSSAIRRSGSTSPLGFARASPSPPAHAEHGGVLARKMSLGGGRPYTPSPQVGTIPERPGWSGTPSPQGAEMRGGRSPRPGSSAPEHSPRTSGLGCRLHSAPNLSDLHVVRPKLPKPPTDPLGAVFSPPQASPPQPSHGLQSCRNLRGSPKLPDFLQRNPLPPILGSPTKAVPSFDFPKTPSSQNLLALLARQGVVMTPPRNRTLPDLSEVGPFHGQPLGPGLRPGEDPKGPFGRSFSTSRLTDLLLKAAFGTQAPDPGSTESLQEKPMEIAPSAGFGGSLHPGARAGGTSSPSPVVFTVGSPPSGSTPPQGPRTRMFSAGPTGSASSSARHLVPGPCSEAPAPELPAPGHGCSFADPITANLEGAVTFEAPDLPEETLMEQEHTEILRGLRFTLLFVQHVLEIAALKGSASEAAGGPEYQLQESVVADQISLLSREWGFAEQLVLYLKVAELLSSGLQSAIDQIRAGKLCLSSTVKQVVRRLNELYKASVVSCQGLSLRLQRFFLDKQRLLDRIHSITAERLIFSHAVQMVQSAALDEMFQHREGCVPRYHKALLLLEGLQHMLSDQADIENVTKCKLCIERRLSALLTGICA
Method in brief: (§2)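 Recombinant human ULK1 (10 ng) with MBP (0.1 µg/µl)/10 µM ATP and compound at 100 nM in 40 mM Tris pH 7.5, 20 mM MgCl2, 50 µM DTT, 0.1 mg/ml BSA. Incubated 60 min at room temperature; ADP-Glo luminescence read. Three independent experiments, mean ± SEM.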

[2] = molecular target: T1, Serine/threonine-protein kinase ULK1 (Homo sapiens); assay: Induction of ULK1-mediated autophagy in human SH-SY5Y cells at 1 uM after 6 hrs by MDC-staining based flow cytometric analysis relative to control; format: cell-based
Method in brief: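 Autophagy scored as percentage of MDC-positive SH-SY5Y cells by flow cytometry after 1 µM compound; mean ± SEM.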

[3] = molecular target: T1, Serine/threonine-protein kinase ULK1 (Homo sapiens); assay: as §1, with “(R)-2-(3-(3,5-Bis(trifluoromethyl)phenyl)thioureido)-N-(2,4-difluorophenyl)-2-phenylacetamide” for “control”; method in brief: as §2
[4] = molecular target: T2, Serine/threonine-protein kinase ULK1 (Homo sapiens, UniProt O75385); assay: Induction of human recombinant N-terminal GST tagged-ULK1 (1 to 649 residues) kinase activity expressed in baculovirus infected insect Sf9 cells using MBP as substrate after 60 mins by ADP-glo assay
T2 sequence (O75385 whole entry): T1 sequence (whole entry)
Method in brief: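 ULK1 (10 ng) incubated with MBP (0.1 µg/µl)/10 µM ATP and a compound concentration series in Tris pH 7.5/MgCl2/DTT/BSA buffer for 60 min at room temperature. ADP-Glo luminescence read. EC50 derived from the curve; Emax normalized to maximal response of the reference activator.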

Compound	Activity [1] [%]	Activity [2] [%]	fold change (FC) [3]	EC50 [4] [nM]
O=C(Nc1ccc(F)cc1F)[C@H](NCCc1ccc(F)cc1)c1ccccc1	202	30.1	0.742	40.8
CN(C)c1ccc(CCN[C@@H](C(=O)Nc2ccc(F)cc2F)c2ccccc2)cc1	149	20.2		
COc1ccc(CCN[C@@H](C(=O)Nc2ccccc2C)c2ccccc2)cc1OC	147	18.1		
C[C@@H](NC(=O)[C@H](NC(=O)Nc1cccc2ccccc12)c1ccccc1)c1ccccc1	149	19.6		
CN1CCN(CC(OC(=O)Cc2ccccn2)c2ccccc2)CC1 (stereo not drawn)	143	9.99		
COc1ccc(N2CCN(CC(OC(=O)c3ccc(C)cc3)c3ccccc3)CC2)cc1 (stereo not drawn)	139	4.51		
Cc1ccc(NC(=O)N[C@@H](C(=O)Nc2ccccc2C)c2ccccc2)cc1	174	34.9		
CN1CCN(CC(OC(=O)c2ccc3c(c2)OCO3)c2ccccc2)CC1 (stereo not drawn)	197	14.7	0.692	54.8
COc1ccc(CCNC(=S)N[C@@H](C(=O)Nc2cc(C(F)(F)F)cc(C(F)(F)F)c2)c2ccccc2)cc1OC	184	39		
Cc1ccccc1NC(=O)[C@H](NCCc1ccc(Cl)c(Cl)c1)c1ccccc1	153	20.3		
Clc1ccc(CO[C@@H](Cn2ccnc2)c2ccc(Cl)cc2Cl)cc1			0.324	263

Next, values leading:

Activity [1] [%]	Activity [2] [%]	fold change (FC) [3]	EC50 [4] [nM]	Compound
171	14.2			COc1ccc(N2CCN(CC(OC(=O)c3ccc(C(F)(F)F)cc3)c3ccccc3)CC2)cc1 (stereo not drawn)
142	7.41			CN1CCN(CC(OC(=O)c2ccc(-c3ccccc3)cc2)c2ccccc2)CC1 (stereo not drawn)
139	13.8			Cc1ccc(CCN[C@@H](C(=O)Nc2ccccc2C)c2ccccc2)cc1
205	43.1			Cc1ccccc1NC(=O)[C@H](NC(=S)Nc1cc(C(F)(F)F)cc(C(F)(F)F)c1)c1ccccc1
139	20.9			COc1ccc(CCNC(=O)N[C@@H](C(=O)Nc2cccc3ccccc23)c2ccccc2)cc1OC
144	16.8			Cc1ccccc1NC(=O)[C@H](NCCc1ccc2[nH]ccc2c1)c1ccccc1
146	24.4			Cc1ccccc1NC(=O)[C@H](NC(=O)Nc1cccc2ccccc12)c1ccccc1
146	15.3			Cc1ccccc1NC(=O)[C@H](NCCc1cc(Cl)ccc1O)c1ccccc1
227	43.6			O=C(Nc1ccc(C(F)(F)F)cc1)N[C@@H](C(=O)Nc1cc(F)ccc1F)c1ccccc1
147	9.2			COc1ccc(N2CCN(CC(OC(=O)c3ccc(-c4ccccc4)cc3)c3ccccc3)CC2)cc1 (stereo not drawn)
145	19.2			COc1ccc(NC(=O)N[C@@H](C(=O)N[C@H](C)c2ccccc2)c2ccccc2)cc1
